The results in this text go back to ChEMBL document CHEMBL4732210, “Discovery of new phenyl sulfonyl-pyrimidine carboxylate derivatives as the potential multi-target drugs with effective anti-Alzheimer's action: Design, synthesis, crystal structure and in-vitro biological evaluation” (Eur J Med Chem, 2021).

Holding throughout (type): cell-based
Holding throughout (conditions): Erythrocyte

Compound in data set [1]: CCOC(=O)c1c(C)nc(N2CCN(S(=O)(=O)c3ccc(NC(C)=O)c(Cl)c3)CC2)nc1-c1ccc(OC)c(OC)c1
Description: Non-competitive inhibition of AChE in human erythrocytes assessed as Km at 100 nM measured at 2 mins interval for 10 mins by Lineweaver-Burk plot analysis. In short, it runs like this: (§1)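 Human AChE kinetics in the Ellman DTNB assay. Inhibitor at 25, 50 and 100 nM, each with six ATCI concentrations, against an inhibitor-free series. Activity read every 2 min over 10 min. Km and Vmax from Michaelis–Menten non-linear regression; mechanism from Lineweaver–Burk plots; Ki from Dixon plot over four inhibitor concentrations and from slope/intercept replots. Triplicate.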

Compound in data set [2]: CCOC(=O)c1c(C)nc(N2CCN(S(=O)(=O)c3ccc(NC(C)=O)c(Cl)c3)CC2)nc1-c1ccc(OC)c(OC)c1
Description: Non-competitive inhibition of AChE in human erythrocytes assessed as Vmax at 25 nM measured at 2 mins interval for 10 mins by Lineweaver-Burk plot analysis. In short, it runs like this: as §1

Compound in data set [3]: CCOC(=O)c1c(C)nc(N2CCN(S(=O)(=O)c3ccc(NC(C)=O)c(Cl)c3)CC2)nc1-c1ccc(OC)c(OC)c1
Description: Non-competitive inhibition of AChE in human erythrocytes assessed as Km at 50 nM measured at 2 mins interval for 10 mins by Lineweaver-Burk plot analysis. The gist of the method: as §1

Compound in data set [4]: CCOC(=O)c1c(C)nc(N2CCN(S(=O)(=O)c3ccc(NC(C)=O)c(Cl)c3)CC2)nc1-c1ccc(OC)c(OC)c1
Put plainly: Non-competitive inhibition of AChE in human erythrocytes assessed as Vmax at 50 nM measured at 2 mins interval for 10 mins by Lineweaver-Burk plot analysis. The gist of the method: as §1

Compound in data set [5]: CCOC(=O)c1c(C)nc(N2CCN(S(=O)(=O)c3ccc(NC(C)=O)c(Cl)c3)CC2)nc1-c1ccc(OC)c(OC)c1
Put plainly: Non-competitive inhibition of AChE in human erythrocytes assessed as Km at 25 nM measured at 2 mins interval for 10 mins by Lineweaver-Burk plot analysis. In short, it runs like this: as §1

Compound in data set [6]: CCOC(=O)c1c(C)nc(N2CCN(S(=O)(=O)c3ccc(NC(C)=O)c(Cl)c3)CC2)nc1-c1ccc(OC)c(OC)c1
Description: Non-competitive inhibition of AChE in human erythrocytes assessed as Vmax at 100 nM measured at 2 mins interval for 10 mins by Lineweaver-Burk plot analysis. The gist of the method: as §1

B1: Acetylcholinesterase (Homo sapiens), P22303 (protein)
chain: MRPPQCLLHTPSLASPLLLLLLWLLGGGVGAEGREDAELLVTVRGGRLRGIRLKTPGGPVSAFLGIPFAEPPMGPRRFLPPEPKQPWSGVVDATTFQSVCYQYVDTLYPGFEGTEMWNPNRELSEDCLYLNVWTPYPRPTSPTPVLVWIYGGGFYSGASSLDVYDGRFLVQAERTVLVSMNYRVGAFGFLALPGSREAPGNVGLLDQRLALQWVQENVAAFGGDPTSVTLFGESAGAASVGMHLLSPPSRGLFHRAVLQSGAPNGPWATVGMGEARRRATQLAHLVGCPPGGTGGNDTELVACLRTRPAQVLVNHEWHVLPQESVFRFSFVPVVDGDFLSDTPEALINAGDFHGLQVLVGVVKDEGSYFLVYGAPGFSKDNESLISRAEFLAGVRVGVPQVSDLAAEAVVLHYTDWLHPEDPARLREALSDVVGDHNVVCPVAQLAGRLAAQGARVYAYVFEHRASTLSWPLWMGVPHGYEIEFIFGIPLDPSRNYTAEEKIFAQRLMRYWANFARTGDPNEPRDPKAPQWPPYTAGAQQYVSLDLRPLEVRRGLRAQACAFWNRFLPKLLSATDTLDEAERQWKAEFHRWSSYMVHWKNQFDHYSKQDRCSDL
One may read the Km as the substrate concentration at which the rate is half of its maximum. As for B1, the results for the Km in data set [1], in data set [3] and in data set [5] were 0.0965 µM, 0.0852 µM and 0.0772 µM, respectively. The Vmax in data set [2] came to 7.2 U/min; in data set [4], 6.52 U/min; in data set [6], 5.54 U/min.
